Screens (PubChem BioAssay)
In the library only some 2% were active in any assay of this set; here they are far more common.
E-selectin induc: induces E-selectin expression in human endothelial cells; 0.37% of 260,000 active; HUVEC E-selectin immunofluorescence imaging; normalized: neutral wells 0, TNF-alpha wells 100; activation, % at 7.58 µM; P16581;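 active = mean E-selectin-positive cell signal at least 10% of the positive control, reached in at least 60% of replicates, without over 20% cell loss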
Target sequence (P16581 whole entry, looked up): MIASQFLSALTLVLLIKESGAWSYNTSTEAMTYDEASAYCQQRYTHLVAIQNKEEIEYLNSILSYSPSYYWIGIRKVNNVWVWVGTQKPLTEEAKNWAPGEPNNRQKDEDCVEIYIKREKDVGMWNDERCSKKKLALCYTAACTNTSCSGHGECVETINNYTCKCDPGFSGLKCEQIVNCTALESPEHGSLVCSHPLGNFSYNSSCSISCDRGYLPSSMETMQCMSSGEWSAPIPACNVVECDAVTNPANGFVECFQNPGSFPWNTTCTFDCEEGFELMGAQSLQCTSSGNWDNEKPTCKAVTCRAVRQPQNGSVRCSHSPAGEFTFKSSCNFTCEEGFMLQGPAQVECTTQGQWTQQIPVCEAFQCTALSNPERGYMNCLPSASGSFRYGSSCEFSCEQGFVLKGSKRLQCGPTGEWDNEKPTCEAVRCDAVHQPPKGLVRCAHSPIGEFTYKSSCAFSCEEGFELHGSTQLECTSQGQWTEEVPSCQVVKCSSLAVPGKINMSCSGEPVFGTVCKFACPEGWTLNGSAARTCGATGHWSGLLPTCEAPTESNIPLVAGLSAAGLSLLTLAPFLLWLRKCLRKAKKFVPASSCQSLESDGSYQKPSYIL
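Read-out basis: % PE-positive cells; Test system: HUVEC primary endothelial cells; Technique: immunofluorescence imaging; Dosing: single-point compound dose.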
RAD52 anneal inh: RAD52 (human) annealing inhibition | P43351 | recombinant RAD52 DNA annealing, FRET fluorescence | inhibition, % at 18.7 µM | 0.46% of 360,000 active | AID 651710;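 active = every replicate showing at least 50% inhibition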
Ecoli rRNA inh: inhibitors of bacterial rRNA selective over humanized ribosomes; E. coli WT GFP vs humanized-ribosome RFP mutants, fluorescence, 24 h; active compounds read low; DMSO median 0, no signal -100; GFP signal change (wild-type ribosome), % (test concentration not listed); 1.6% of 350,000 active; AID 720706;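 active = significant combined selectivity score with lowered wild-type GFP, culture density cut under 30%, mutant RFP and density less affected; inactive = any of these conditions unmet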
XiGFP reactiv: activators of X-chromosome reactivation in mouse fibroblasts; activation, % at 7.58 µM; 0.055% of 360,000 active; XiGFP mouse fibroblasts, % GFP-positive cells imaging, 3 d; cells co-treated with 5-aza-dC sensitizer; scaled so ellipticine positive control = 100%; AID 743238;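 active = mean normalized replicate activation at least 10% and every replicate at or above 10%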
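Schedule: 3 d treatment, 15 min room-temperature fixation; system: 68-5-11 XiGFP fibroblast line; buffer or medium: DMEM plus 5-aza-dC sensitizer; control set: ellipticine 6 µM positive control; compound: one concentration, pinned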
RAD54 inh: RAD54 (human) branch migration inhibition; AID 602329; RAD54 Holliday junction branch migration, FAM/BHQ fluorescence; 0.14% of 360,000 active; Q92698; inhibition, % at 10.4 µM;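 active = mean normalized replicate activity at least 40 and at least half of replicates scoring 40 or more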;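 note: inhibitors cause a drop in the FAM fluorescence signal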
PglD inh: PglD (C. jejuni) enzyme inhibition. purified PglD enzyme, DTNB colorimetric CoA detection. inhibition, % at 12.5 µM. 0.098% of 360,000 active; in the data active = inhibition above about 16%, passing the limit was not always enough
Hits are given with their value; 0 = inactive; - = no result shown; ! = a repeat was not active.

SMILES	E-selectin induc	RAD52 anneal inh	Ecoli rRNA inh	XiGFP reactiv	RAD54 inh	PglD inh
CCOc1ccc(NC(=O)Nc2cc(-c3ccccc3)sc2C(=O)OC)cc1	-	0	0	0	0	0
Cc1nonc1NC(=O)CSc1nc2c(C)cccc2cc1C#N	-	-	-	65	-	-
COc1ccc(N2CCN(C(CNC(=O)c3ccc4c(c3)OCO4)c3ccco3)CC2)cc1 (stereo unspecified)	0	0	0	29	0	0
C[C@@H]1CCCCO[C@@H](CN(C)S(=O)(=O)c2ccc(Cl)cc2)[C@H](C)CN([C@@H](C)CO)C(=O)c2cc(NS(=O)(=O)c3cn(C)cn3)ccc2O1	0	0	0	0	0	0
COc1ccc(CCNC(=O)COC(=O)c2ccc(OC)cc2OC)cc1	0	0	0	0	0	0
CCC(C)NCCOCCOc1ccc(Cl)c2ccccc12 (stereo unspecified)	0	0	-53.1	0	0	0
CCN(CC)CCNc1nc2cc(OC)c(OC)cc2c2nc(-c3ccccc3)nn12	-	-	-	-	106	0
O=[N+]([O-])c1ccc(O)c(C=Nc2cccc3ccccc23)c1	-	0	0	0	0	0
O=S(=O)(c1ccccc1)N1CCCCN2[C@@H](CO)[C@H](c3ccc(-c4ccccc4F)cc3)[C@@H]2C1	0	0	0	0	0	0
O=C(Nc1ccccc1F)N1C[C@H]2[C@@H](c3ccccc31)[C@@H](CO)N2C(=O)Cc1ccccc1	0	0	0	0	0	0
Cc1ccc(N2C(=O)[C@@H]3C(c4cccnc4)=NO[C@@H]3C2=O)c(C)c1	31	0	0	0	-	-
CCCSc1cc(NCCOC(=O)CCC)c([N+](=O)[O-])c2nonc12	-	-	-	0	-	-
Nc1nc(SCc2ccc(Cl)c(Cl)c2)n[nH]1	0	0	-37	0	-	-
CN(C)S(=O)(=O)c1cccc(COC(=O)c2ccc(Cl)cc2O)c1	0	0	0	-	-	-
CCOC(=O)N1CCN(CC(O)COCCC23CC4CC(CC(C4)C2)C3)CC1 (stereo unspecified)	-	-	-	-	0	0
COC(=O)C[C@H]1CC[C@@H]2[C@@H](COc3ccc(NC(=O)Nc4ccccc4C)cc3C(=O)N2C)O1	0	0	0	0	0	0
COc1ccc(Cn2nnnc2CN2CCC(O)(c3ccccc3F)CC2)cc1	0	0	0	0	-	-
CCn1c(SCC(=O)NNC(=S)Nc2ccccc2)nnc1-c1ccc(Cl)cc1	-	0	0	0	0	0
COc1ccc(CN2CN(S(=O)(=O)c3cccs3)c3nc4ccccc4nc32)cc1	0	0	-42	0	-	-
CCOc1ccccc1C(=O)OCC(=O)NCCc1ccc(OC)cc1	0	0	-21.9	0	0	0
CCCCNc1ccccc1C(=O)OCC(=O)Nc1ccc(S(N)(=O)=O)cc1	-	-	-	-	0	0
Nc1ccc2c(c1)C(=O)c1ccc(Cl)cc1-2	0	0	0	0	0	0
COC(=O)c1sc(-c2ccccc2)cc1NC(=O)C1CC1	0	0	-27	0	-	-
Cc1cccn2c(Nc3ccccc3)c(-c3ccccn3)nc12	0	0	-43	0	0	0
CCCS(=O)(=O)c1ccc(COC(=O)c2cccc(NC(=O)C(C)C)c2)cc1	-	0	-39	0	-	-
O=C(Nc1cccc(F)c1)N1CC(=O)N2[C@H](CO)[C@@H](c3ccc(C#CC4CC4)cc3)[C@H]2C1	0	0	0	0	-	-
C[C@H](CO)N1C[C@H](C)[C@@H](CN(C)Cc2ccc(C(=O)O)cc2)Oc2ccc(NS(=O)(=O)c3ccccc3)cc2C1=O	0	0	0	0	0	0
O=C(Nc1cc(F)ccc1F)N1[C@@H]2CNC[C@H]1C2c1ccc(-c2ccc(F)cc2)cc1 (stereo partly specified)	0	58!	0	0	-	-
COc1cccc(-c2ccc([C@H]3[C@@H](CO)N(C(C)=O)C34CN(C(C)=O)C4)cc2)c1	0	0	0	0	-	-
